According to ChEMBL document CHEMBL4680175, “Sulfonamide-based ring-fused analogues for CAN508 as novel carbonic anhydrase inhibitors endowed with antitumor activity: Design, synthesis, and in vitro biological evaluation” (Eur J Med Chem, 2020):
The source made the active and inactive calls. No cut-off for these calls is given here.

Legend:
Carbonic anhydrase 2 = Carbonic anhydrase 2 (Homo sapiens, UniProt P00918); test: Inhibition of recombinant human carbonic anhydrase 2 preincubated with enzyme for 15 mins by phenol red dye based stopped flow CO2 hydrase assay
CCRF-CEM = test: Antitumor activity against human CCRF-CEM cells assessed as cell growth inhibition at 10 uM incubated for 48 hrs by sulforhodamine B assay; assay type: functional; settings: read-out: GI
Method in brief: (§1)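 NCI Drug Evaluation Branch protocol: primary single-dose screen at 10 μM across a 57-line human cancer panel. Drug exposure is 48 h. Cell growth and viability are read by sulforhodamine B assay. Data are given as a mean graph of percent growth of treated cells and reported as percentage growth inhibition (GI%).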

HL-60(TB) = test: Antitumor activity against human HL-60(TB) cells assessed as cell growth inhibition at 10 uM incubated for 48 hrs by sulforhodamine B assay; assay type: functional; settings: read-out: GI
Method in brief: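 Single-dose NCI-60-type screen of 57 human cancer cell lines at 10 μM under the NCI Drug Evaluation Branch protocol. Drugs exposed for 48 h; growth and viability read by sulforhodamine B assay. Data given as mean-graph percent growth of treated cells, expressed as percent growth inhibition.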

SR = test: Antitumor activity against human SR cells assessed as cell growth inhibition at 10 uM incubated for 48 hrs by sulforhodamine B assay; assay type: functional; settings: read-out: GI
Method in brief: (§2)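 NCI one-dose screen: 57-cell-line panel exposed at 10 μM for 48 h, Drug Evaluation Branch protocol. Growth and viability read by sulforhodamine B; data given as percent growth inhibition from the mean-graph of percent growth of treated cells.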

A549 = test: Antitumor activity against human A549/ATCC cells assessed as cell growth inhibition at 10 uM incubated for 48 hrs by sulforhodamine B assay; assay type: functional; settings: read-out: GI; method in brief: as §1
EKVX = test: Antitumor activity against human EKVX cells assessed as cell growth inhibition at 10 uM incubated for 48 hrs by sulforhodamine B assay; assay type: functional; settings: read-out: GI; method in brief: as §1
NCI-H23 = test: Antitumor activity against human NCI-H23 cells assessed as cell growth inhibition at 10 uM incubated for 48 hrs by sulforhodamine B assay; assay type: functional; settings: read-out: GI; method in brief: as §1
COLO 205 = test: Antitumor activity against human COLO205 cells assessed as cell growth inhibition at 10 uM incubated for 48 hrs by sulforhodamine B assay; assay type: functional; settings: read-out: GI; method in brief: as §1
HCC 2998 = test: Antitumor activity against human HCC2998 cells assessed as cell growth inhibition at 10 uM incubated for 48 hrs by sulforhodamine B assay; assay type: functional; settings: read-out: GI; method in brief: as §1
HCT-15 = test: Antitumor activity against human HCT15 cells assessed as cell growth inhibition at 10 uM incubated for 48 hrs by sulforhodamine B assay; assay type: functional; settings: read-out: GI; method in brief: as §1
HT-29 = test: Antitumor activity against human HT-29 cells assessed as cell growth inhibition at 10 uM incubated for 48 hrs by sulforhodamine B assay; assay type: functional; settings: read-out: GI; method in brief: as §1
SW-620 = test: Antitumor activity against human SW620 cells assessed as cell growth inhibition at 10 uM incubated for 48 hrs by sulforhodamine B assay; assay type: functional; settings: read-out: GI; method in brief: as §2
SNB-19 = test: Antitumor activity against human SNB-19 cells assessed as cell growth inhibition at 10 uM incubated for 48 hrs by sulforhodamine B assay; assay type: functional; settings: read-out: GI; method in brief: as §1
M14 = test: Antitumor activity against human M14 cells assessed as cell growth inhibition at 10 uM incubated for 48 hrs by sulforhodamine B assay; assay type: functional; settings: read-out: GI; method in brief: as §1
MDA-MB-435 = test: Antitumor activity against human MDA-MB-435 cells assessed as cell growth inhibition at 10 uM incubated for 48 hrs by sulforhodamine B assay; assay type: functional; settings: read-out: GI; method in brief: as §1
SK-MEL-28 = test: Antitumor activity against human SK-MEL-28 cells assessed as cell growth inhibition at 10 uM incubated for 48 hrs by sulforhodamine B assay; assay type: functional; settings: read-out: GI; method in brief: as §1
UACC-257 = test: Antitumor activity against human UACC-257 cells assessed as cell growth inhibition at 10 uM incubated for 48 hrs by sulforhodamine B assay; assay type: functional; settings: read-out: GI; method in brief: as §2
UACC-62 = test: Antitumor activity against human UACC-62 cells assessed as cell growth inhibition at 10 uM incubated for 48 hrs by sulforhodamine B assay; assay type: functional; settings: read-out: GI; method in brief: as §2
OVCAR-4 = test: Antitumor activity against human OVCAR-4 cells assessed as cell growth inhibition at 10 uM incubated for 48 hrs by sulforhodamine B assay; assay type: functional; settings: read-out: GI; method in brief: as §1
OVCAR-5 = test: Antitumor activity against human OVCAR-5 cells assessed as cell growth inhibition at 10 uM incubated for 48 hrs by sulforhodamine B assay; assay type: functional; settings: read-out: GI; method in brief: as §1
SK-OV-3 = test: Antitumor activity against human SK-OV-3 cells assessed as cell growth inhibition at 10 uM incubated for 48 hrs by sulforhodamine B assay; assay type: functional; settings: read-out: GI; method in brief: as §1
DU-145 = test: Antitumor activity against human DU-145 cells assessed as cell growth inhibition at 10 uM incubated for 48 hrs by sulforhodamine B assay; assay type: functional; settings: read-out: GI; method in brief: as §1
786-0 = test: Antitumor activity against human 786-0 cells assessed as cell growth inhibition at 10 uM incubated for 48 hrs by sulforhodamine B assay; assay type: functional; settings: read-out: GI; method in brief: as §1
A498 = test: Antitumor activity against human A498 cells assessed as cell growth inhibition at 10 uM incubated for 48 hrs by sulforhodamine B assay; assay type: functional; settings: read-out: GI; method in brief: as §1
ACHN = test: Antitumor activity against human ACHN cells assessed as cell growth inhibition at 10 uM incubated for 48 hrs by sulforhodamine B assay; assay type: functional; settings: read-out: GI; method in brief: as §1
UO-31 = test: Antitumor activity against human UO-31 cells assessed as cell growth inhibition at 10 uM incubated for 48 hrs by sulforhodamine B assay; assay type: functional; settings: read-out: GI; method in brief: as §2
TK-10 = test: Antitumor activity against human TK-10 cells assessed as cell growth inhibition at 10 uM incubated for 48 hrs by sulforhodamine B assay; assay type: functional; settings: read-out: GI; method in brief: as §2
MCF7 [1] = test: Antiproliferative activity against human MCF7 cells measured after 48 hrs under normoxic condition by MTT assay; assay type: functional, cell-based; settings: MCF7, 48 h
MCF7 [2] = test: Antiproliferative activity against human MCF7 cells measured after 48 hrs under CoCl2-induced hypoxic condition by MTT assay; assay type: functional, cell-based; settings: MCF7, 48 h
MDA-MB-468 [3] = test: Antiproliferative activity against human MDA-MB-468 cells measured after 48 hrs under normoxic condition by MTT assay; assay type: functional, cell-based; settings: MDA-MB-468, 48 h
MCF7 [4] = test: Induction of cell cycle arrest in human MCF7 cells assessed as accumulation at G2/M phase at IC50 concentration incubated for 24 hrs by PI/RNase staining based flow cytometric analysis; assay type: functional
Method in brief: (§3)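 Cells were washed in ice-cold PBS, fixed in ice-cold 70% ethanol, treated with 100 µg/mL RNase and stained with 40 µg/mL PI. DNA content was read by flow cytometry, with sub-G1 compared against control.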

MCF7 [5] = test: Induction of cell cycle arrest in human MCF7 cells assessed as decrease in S phase population at IC50 concentration incubated for 24 hrs by PI/RNase staining based flow cytometric analysis; assay type: functional; method in brief: as §3
MCF7 [6] = test: Induction of apoptosis in human MCF7 cells assessed as late apoptotic cells by Annexin V-FITC/propidium iodide staining based flow cytometric analysis (reference value: 0.29 %); assay type: functional
MCF7 [7] = test: Induction of apoptosis in human MCF7 cells assessed as necrotic cells by Annexin V-FITC/propidium iodide staining based flow cytometric analysis (reference value: 1.3 %); assay type: functional
MCF7 [8] = test: Induction of apoptosis in human MCF7 cells assessed as fold increase in apoptotic cells by Annexin V-FITC/propidium iodide staining based flow cytometric analysis relative to control; assay type: functional
MDA-MB-468 [9] = test: Antiproliferative activity against human MDA-MB-468 cells measured after 48 hrs under CoCl2-induced hypoxic condition by MTT assay; assay type: functional, cell-based; settings: MDA-MB-468, 48 h
SF-295 = test: Antitumor activity against human SF295 cells assessed as cell growth inhibition at 10 uM incubated for 48 hrs by sulforhodamine B assay; assay type: functional; settings: read-out: GI; method in brief: as §1

Compound | Ki (Carbonic anhydrase 2) [nM] | inhibition of growth at 10 µM (CCRF-CEM) [%] | inhibition of growth at 10 µM (HL-60(TB)) [%] | inhibition of growth at 10 µM (SR) [%] | inhibition of growth at 10 µM (A549) [%] | inhibition of growth at 10 µM (EKVX) [%] | inhibition of growth at 10 µM (NCI-H23) [%] | inhibition of growth at 10 µM (COLO 205) [%] | inhibition of growth at 10 µM (HCC 2998) [%] | inhibition of growth at 10 µM (HCT-15) [%] | inhibition of growth at 10 µM (HT-29) [%] | inhibition of growth at 10 µM (SW-620) [%] | inhibition of growth at 10 µM (SNB-19) [%] | inhibition of growth at 10 µM (M14) [%] | inhibition of growth at 10 µM (MDA-MB-435) [%] | inhibition of growth at 10 µM (SK-MEL-28) [%] | inhibition of growth at 10 µM (UACC-257) [%] | inhibition of growth at 10 µM (UACC-62) [%] | inhibition of growth at 10 µM (DU-145) [%] | inhibition of growth at 10 µM (UO-31) [%] | also measured
Nc1nn2cc(-c3ccc(Br)cc3)[nH]c2c1/N=N/c1ccc(S(N)(=O)=O)cc1 | 49.3 | 45 | 36 | 54 | 51 | 21 | 30 | 28 | 33 | 63 | 34 | 48 | 26 | 61 | 46 | 32 | 21 | 47 | 47 | 74 | inhibition of growth at 10 µM (OVCAR-4): 43%; inhibition of growth at 10 µM (OVCAR-5): 24%; inhibition of growth at 10 µM (SK-OV-3): 82%; inhibition of growth at 10 µM (786-0): 56%; inhibition of growth at 10 µM (A498): 83%; inhibition of growth at 10 µM (ACHN): 76%; inhibition of growth at 10 µM (TK-10): 50%
N#Cc1c(-c2ccc(Cl)cc2)nc2c(/N=N/c3ccc(S(N)(=O)=O)cc3)c(N)nn2c1N | 496 | 65 | – | – | – | – | – | – | – | – | – | – | – | – | – | – | – | – | 40 | 36 | IC50 (MCF7 [1]): 2070 nM; IC50 (MCF7 [2]): 10300 nM; IC50 (MDA-MB-468 [3]): 11400 nM; Activity (MCF7 [4]): Active; Activity (MCF7 [5]): Active; Activity (MCF7 [6]): 8.2%; Activity (MCF7 [7]): 2.17%; fold change (FC) (MCF7 [8]): 18; IC50 (MDA-MB-468 [9]): 19600 nM
Nc1nn2cc(-c3ccccc3)[nH]c2c1/N=N/c1ccc(S(N)(=O)=O)cc1 | 75.4 | 80 | 72 | 87 | 67 | 45 | 54 | 55 | 54 | 77 | 61 | 74 | 40 | 69 | 71 | 55 | 31 | 69 | 57 | 81 | inhibition of growth at 10 µM (SF-295): 52%; inhibition of growth at 10 µM (OVCAR-4): 63%; inhibition of growth at 10 µM (OVCAR-5): 35%; inhibition of growth at 10 µM (SK-OV-3): 87%; inhibition of growth at 10 µM (786-0): 72%; inhibition of growth at 10 µM (A498): 92%; inhibition of growth at 10 µM (ACHN): 91%; inhibition of growth at 10 µM (TK-10): 52%
